Measured values from ChEMBL document CHEMBL4038309, “Design and Synthesis of Chlorinated and Fluorinated 7-Azaindenoisoquinolines as Potent Cytotoxic Anticancer Agents That Inhibit Topoisomerase I” (J Med Chem, 2017).
Activity calls are given as the source filed them. No cut-off for these calls is given here.

Legend:
[1] = Toxicity in zebrafish embryo assessed as survival at 0.01 uM preincubated for 1 hr measured after 96 hrs (reference value: 82.5 +/- 8.4%); parameters: species or system Danio rerio; conditions: zebrafish embryos
[2] = Toxicity in zebrafish embryo assessed as survival at 0.1 uM preincubated for 1 hr measured after 24 hrs (reference value: 86.2 +/- 8.5%); parameters: species or system Danio rerio; conditions: zebrafish embryos
[3] = Toxicity in zebrafish embryo assessed as survival at 1 uM preincubated for 1 hr measured after 48 hrs (reference value: 84.4 +/- 8.5%); parameters: species or system Danio rerio; conditions: zebrafish embryos
[4] = Toxicity in zebrafish embryo assessed as survival at 0.01 uM preincubated for 1 hr measured after 72 hrs (reference value: 82.5 +/- 8.4%); parameters: species or system Danio rerio; conditions: zebrafish embryos
[5] = Toxicity in zebrafish embryo assessed as survival at 0.01 uM preincubated for 1 hr measured after 120 hrs (reference value: 82.5 +/- 8.4%); parameters: species or system Danio rerio; conditions: zebrafish embryos
[6] = Toxicity in zebrafish embryo assessed as survival at 0.1 uM preincubated for 1 hr measured after 96 hrs (reference value: 82.5 +/- 8.4%); parameters: species or system Danio rerio; conditions: zebrafish embryos
[7] = Toxicity in zebrafish embryo assessed as survival at 1 uM preincubated for 1 hr measured after 24 hrs (reference value: 86.2 +/- 8.5%); parameters: species or system Danio rerio; conditions: zebrafish embryos
[8] = Toxicity in zebrafish embryo assessed as survival at 1 uM preincubated for 1 hr measured after 72 hrs (reference value: 82.5 +/- 8.4%); parameters: species or system Danio rerio; conditions: zebrafish embryos
[9] = Toxicity in zebrafish embryo assessed as survival at 0.1 uM preincubated for 1 hr measured after 120 hrs (reference value: 82.5 +/- 8.4%); parameters: species or system Danio rerio; conditions: zebrafish embryos
[10] = target: T1, DNA topoisomerase 1 (Homo sapiens) (UniProt P11387); test: Inhibition of recombinant Top1 (unknown origin) assessed as Top 1 mediated DNA cleavage using 3'-[32P]-labeled 117 bp DNA as substrate at 0.1 to 100 uM after 20 mins by PAGE analysis
T1 sequence (whole entry): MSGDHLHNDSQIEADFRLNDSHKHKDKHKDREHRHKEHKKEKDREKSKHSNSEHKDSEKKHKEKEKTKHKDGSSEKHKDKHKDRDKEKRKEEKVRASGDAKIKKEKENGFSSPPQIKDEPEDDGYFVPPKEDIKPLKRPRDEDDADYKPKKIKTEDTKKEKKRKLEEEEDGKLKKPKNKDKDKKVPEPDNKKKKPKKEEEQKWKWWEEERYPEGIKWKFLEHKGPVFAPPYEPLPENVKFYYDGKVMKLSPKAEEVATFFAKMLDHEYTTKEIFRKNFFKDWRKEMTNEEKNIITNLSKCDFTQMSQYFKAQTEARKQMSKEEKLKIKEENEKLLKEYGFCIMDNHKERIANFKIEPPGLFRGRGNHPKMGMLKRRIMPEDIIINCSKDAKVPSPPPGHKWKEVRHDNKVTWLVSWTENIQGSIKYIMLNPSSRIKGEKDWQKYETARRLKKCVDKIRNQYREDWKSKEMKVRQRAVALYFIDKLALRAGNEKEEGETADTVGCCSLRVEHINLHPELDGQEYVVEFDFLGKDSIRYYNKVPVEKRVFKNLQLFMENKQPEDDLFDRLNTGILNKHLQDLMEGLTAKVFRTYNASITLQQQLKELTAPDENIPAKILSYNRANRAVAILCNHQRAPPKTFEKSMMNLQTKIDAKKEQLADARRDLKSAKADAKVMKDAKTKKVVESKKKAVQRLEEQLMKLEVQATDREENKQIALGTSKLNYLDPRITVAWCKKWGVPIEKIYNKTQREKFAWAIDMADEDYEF
How it was run: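 About 2 nM 3'-[32P]-labeled DNA with recombinant Top1 in 10 mM Tris-HCl pH 7.5, 50 mM KCl, 5 mM MgCl2, 0.1 mM EDTA, 15 μg/mL BSA, 25 °C, 20 min. Compound at 0.1, 1, 10 and 100 μM. Stopped with 0.5% SDS and formamide dye, then run on 20% denaturing PAGE with phosphorimaging.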

[11] = Toxicity in zebrafish embryo assessed as survival at 0.01 uM preincubated for 1 hr measured after 24 hrs (reference value: 86.2 +/- 8.5%); parameters: species or system Danio rerio; conditions: zebrafish embryos
[12] = Toxicity in zebrafish embryo assessed as survival at 1 uM preincubated for 1 hr measured after 96 hrs (reference value: 82.5 +/- 8.4%); parameters: species or system Danio rerio; conditions: zebrafish embryos
[13] = Toxicity in zebrafish embryo assessed as survival at 0.1 uM preincubated for 1 hr measured after 48 hrs (reference value: 84.4 +/- 8.5%); parameters: species or system Danio rerio; conditions: zebrafish embryos
[14] = Toxicity in zebrafish embryo assessed as survival at 1 uM preincubated for 1 hr measured after 120 hrs (reference value: 82.5 +/- 8.4%); parameters: species or system Danio rerio; conditions: zebrafish embryos
[15] = Toxicity in zebrafish embryo assessed as survival at 0.1 uM preincubated for 1 hr measured after 72 hrs (reference value: 82.5 +/- 8.4%); parameters: species or system Danio rerio; conditions: zebrafish embryos
[16] = Toxicity in zebrafish embryo assessed as survival at 0.01 uM preincubated for 1 hr measured after 48 hrs (reference value: 84.4 +/- 8.5%); parameters: species or system Danio rerio; conditions: zebrafish embryos
[17] = Toxicity in zebrafish embryo assessed as survival at 10 uM preincubated for 1 hr measured after 24 to 120 hrs (reference value: 82.5 to 86.2%); parameters: species or system Danio rerio; conditions: zebrafish embryos
SF-539 = test: Antiproliferative activity against human SF539 cells assessed as growth inhibition; assay type: functional
How it was run: (§1)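 NCI-60 screen: single-dose pre-screen at 10 μM, then five concentrations from 0.01 to 100 μM. Values beyond the tested range are recorded as 0.01 or 100 μM.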

HOP-62 = test: Antiproliferative activity against human HOP62 cells assessed as growth inhibition; assay type: functional; how it was run: as §1
SN12C = test: Antiproliferative activity against human SN12C cells assessed as growth inhibition; assay type: functional; how it was run: as §1
OVCAR-3 = test: Antiproliferative activity against human OVCAR3 cells assessed as growth inhibition; assay type: functional; how it was run: as §1
MCF7 = test: Antiproliferative activity against human MCF7 cells assessed as growth inhibition; assay type: functional; how it was run: as §1
UACC-62 = test: Antiproliferative activity against human UACC62 cells assessed as growth inhibition; assay type: functional; how it was run: as §1
DU-145 = test: Antiproliferative activity against human DU145 cells assessed as growth inhibition; assay type: functional; how it was run: as §1
HCT-116 = test: Antiproliferative activity against human HCT116 cells assessed as growth inhibition; assay type: functional; how it was run: as §1

SMILES	Top1-mediated DNA cleavage activity (active/not active) [10]	GI50 (SF-539) [nM]	GI50 (HOP-62) [nM]	GI50 (SN12C) [nM]	GI50 (OVCAR-3) [nM]	GI50 (MCF7) [nM]	GI50 (UACC-62) [nM]	GI50 (DU-145) [nM]	GI50 (HCT-116) [nM]	also measured
COc1cnc2c(c1)C(=O)c1c-2n(CCCn2ccnc2)c(=O)c2cc([N+](=O)[O-])ccc12	Active	–	–	–	–	–	–	–	–	survival at 96 h, 0.01 µM [1]: 45%; survival at 24 h, 0.1 µM [2]: 5.6%; survival at 48 h, 1 µM [3]: 0%; survival at 72 h, 0.01 µM [4]: 45%; survival at 120 h, 0.01 µM [5]: 45%; survival at 96 h, 0.1 µM [6]: 0%; survival at 24 h, 1 µM [7]: 0%; survival at 72 h, 1 µM [8]: 0%; survival at 120 h, 0.1 µM [9]: 0%; survival at 24 h, 0.01 µM [11]: 62.5%; survival at 96 h, 1 µM [12]: 0%; survival at 48 h, 0.1 µM [13]: 0%; survival at 120 h, 1 µM [14]: 0%; survival at 72 h, 0.1 µM [15]: 0%; survival at 48 h, 0.01 µM [16]: 55.6%; survival at 10 µM [17]: 0%
COc1cnc2c(c1)C(=O)c1c-2n(CCCn2ccnc2)c(=O)c2cc(F)ccc12	Active	24	< 10	< 10	43	< 10	16	< 10	< 10	survival at 96 h, 0.01 µM [1]: 87.5%; survival at 24 h, 0.1 µM [2]: 86.2%; survival at 48 h, 1 µM [3]: 0%; survival at 72 h, 0.01 µM [4]: 87.5%; survival at 120 h, 0.01 µM [5]: 87.5%; survival at 96 h, 0.1 µM [6]: 45.6%; survival at 24 h, 1 µM [7]: 28.8%; survival at 72 h, 1 µM [8]: 0%; survival at 120 h, 0.1 µM [9]: 45.6%; survival at 24 h, 0.01 µM [11]: 87.5%; survival at 96 h, 1 µM [12]: 0%; survival at 48 h, 0.1 µM [13]: 62.5%; survival at 120 h, 1 µM [14]: 0%; survival at 72 h, 0.1 µM [15]: 45.6%; survival at 48 h, 0.01 µM [16]: 87.5%; survival at 10 µM [17]: 0%
COc1cnc2c(c1)C(=O)c1c-2n(CCCN2CCCC2)c(=O)c2cc(Cl)ccc12	Active	–	–	–	–	–	–	–	–	–
CCNCCCn1c2c(c3ccc(F)cc3c1=O)C(=O)c1cc(OC)cnc1-2	Active	320	149	151	282	42	341	215	136	–
COc1cnc2c(c1)C(=O)c1c-2n(CCCN2CCCC2)c(=O)c2cc(F)ccc12	Active	360	212	241	307	48	471	211	153	–
COc1cnc2c(c1)C(=O)c1c-2n(CCCNC(C)C)c(=O)c2cc(Cl)ccc12	Active	554	70	417	1390	37	303	173	138	–
O=C1c2ccccc2-c2c1c1ccc(Cl)cc1c(=O)n2CCCn1ccnc1	Active	–	–	110	–	31	74	–	–	–
O=C1c2ccccc2-c2c1c1ccc([N+](=O)[O-])cc1c(=O)n2CCCn1ccnc1	Active	–	–	–	–	–	–	–	–	–
COc1cnc2c(c1)C(=O)c1c-2n(CCCN2CCNCC2)c(=O)c2cc(Cl)ccc12	inactive	1330	200	489	1430	89	1430	242	298	–
COc1cnc2c(c1)C(=O)c1c-2n(CCCN2CCOCC2)c(=O)c2cc(F)ccc12	Active	228	187	320	250	44	235	341	115	–
COc1cnc2c(c1)C(=O)c1c-2n(CCCNC2=NCCS2)c(=O)c2cc(F)ccc12	Active	305	59	238	567	33	344	144	82	–
COc1cnc2c(c1)C(=O)c1c-2n(CCCN2CCC(O)CC2)c(=O)c2cc(F)ccc12	inactive	295	142	189	254	31	240	174	89	–
COc1cnc2c(c1)C(=O)c1c-2n(CCCN2CCNCC2)c(=O)c2cc(F)ccc12	inactive	532	66	80	335	34	1260	62	91	–
COc1cnc2c(c1)C(=O)c1c-2n(CCCNC2=NCCS2)c(=O)c2cc(Cl)ccc12	Active	470	42	–	1300	36	95	92	350	–
COc1cnc2c(c1)C(=O)c1c-2n(CCCN2CCOCC2)c(=O)c2cc(Cl)ccc12	Active	230	270	–	780	90	180	410	160	–
COc1cnc2c(c1)C(=O)c1c-2n(CCCNC(C)C)c(=O)c2cc(F)ccc12	Active	248	107	164	190	31	271	210	93	–
COc1cnc2c(c1)C(=O)c1c-2n(CCCN2CCOCC2)c(=O)c2cc([N+](=O)[O-])ccc12	Active	–	–	–	–	–	–	–	–	–
CNCCCn1c2c(c3ccc(Cl)cc3c1=O)C(=O)c1cc(OC)cnc1-2	Active	730	220	1180	1410	46	574	331	550	–
CNCCCn1c2c(c3ccc(F)cc3c1=O)C(=O)c1cc(OC)cnc1-2	inactive	368	142	211	263	34	608	202	143	–
